This is an account of results in ChEMBL document CHEMBL4513216, “Probing the Open Global Health Chemical Diversity Library for Multistage-Active Starting Points for Next-Generation Antimalarials” (ACS Infect Dis, 2020).

SMILES strings stand for the structures.

The nature of the data set: Toxicity liver stage against HepG2, at 10uM. As to conditions: human, HepG2-A16-CD81EGFP cells; read-out: INHIBITION
It counts as cell-based. Details: test concentration 10 uM, cell line HepG2-A16-CD81EGFP. A digest of the protocol:
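Uninfected HepG2-A16-CD81EGFP cells, 3 × 10^3 per well, 1536-well, plated on prespotted compound at 10 μM final, parasite-free screening media added to match infected plates; puromycin 10 μM positive, DMSO 0.5% negative; run in parallel with 48 h PbLuc assay at 37 °C, 5% CO2; viability by CellTiter-Glo luminescence, normalized to controls.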
As to `CCC(C)(C)n1nnnc1C(c1cccs1)N1CCc2ccccc21` (configuration not stated), the cytotoxicity at 10 µM was 8.67%.

`CS(=O)(=O)N1CCC2(CCN(Cc3nccs3)CC2)CC1`: the cytotoxicity at 10 µM is 8.28%.

Take `N#Cc1cccc(CN2C[C@@H](F)[C@@H](OCc3nc4cnccc4[nH]3)C2)c1`: the cytotoxicity at 10 µM worked out at 3.62%.

Regarding `O=C(Cc1ccc(F)cc1)NCC1CCN(Cc2ccsc2)CC1`, the cytotoxicity at 10 µM was -7.15%.

On to `COc1ccccc1S(=O)(=O)NCC(c1cccn1C)N(C)C` (configuration not stated), for which the cytotoxicity at 10 µM was determined as 1.51%.

In the case of `CCS(=O)(=O)N1CCC2(CC1)CC[C@@]1(C(=O)N(C)C)CN(C(C)=O)C[C@@H]21`, the cytotoxicity at 10 µM stood at 6.43%.

As to `O=C(c1ccco1)N1CCO[C@@H]2CN(c3ncc(F)cn3)CC[C@@H]2C1`, the cytotoxicity at 10 µM is 4.74%.

As for `CC(=O)NCC(=O)N1Cc2ccnn2CC(COCCN(C)C)C1` (configuration not stated), the cytotoxicity at 10 µM amounted to 6.15%.

In the case of `CC(C)n1cnc(-c2nc(C(=O)N3CCN(C)CC3)c3ccccn23)c1`, the cytotoxicity at 10 µM came to 8.88%.

For the molecule `Cc1csc(CN2CC[C@H]3C[C@H](c4noc(C)n4)O[C@@H]3C2)n1`, the cytotoxicity at 10 µM was -2.97%.

`O=C(O)c1ccc2c(CN3CCCC3)c[nH]c2c1`: the cytotoxicity at 10 µM was -2.09%.

Consider `COc1ccccc1C1SCC(=O)Nc2n[nH]cc21` (configuration not stated), for which the cytotoxicity at 10 µM is -1.84%.

Consider `CC(C(=O)Nc1ccc(Cl)cn1)n1ccc(C(F)(F)F)n1` (configuration not stated), for which the cytotoxicity at 10 µM was 17.6%.

As to `O=C1NC2(CCCCC2)c2nnnn2-c2ccc(Br)cc21`, the cytotoxicity at 10 µM turned out to be 6.83%.

For the molecule `Cc1nn(C)c2c(NCCCn3cccn3)nc(C3CC3)nc12`, the cytotoxicity at 10 µM worked out at 12.9%.

In the case of `COc1c(Br)c(CC2CC(CO)=NO2)c(Br)c2c1OCO2` (configuration not stated), the cytotoxicity at 10 µM came to 6.97%.

`O=C1CC(c2ccc(C(F)(F)F)cc2)c2snc(C(=O)O)c2N1` (configuration not stated): the cytotoxicity at 10 µM was determined as 10.7%.

Consider `Cc1ccc(C(=O)N2CCC(c3noc(-c4cccnc4)n3)CC2)cn1`, for which the cytotoxicity at 10 µM worked out at 2.6%.

On to `Cc1ncsc1-c1cc(C(=O)NCCO)ccn1`, for which the cytotoxicity at 10 µM was -6.58%.

As for `CCNC(=O)C1(Cc2cc(-c3ccccc3)no2)CCCN(C(C)=O)C1` (configuration not stated), the cytotoxicity at 10 µM stood at 15.9%.

Consider `CNc1nc(C2CCCN(C(=O)CNC(C)=O)C2)nc2c1CN(C)CC2` (configuration not stated), for which the cytotoxicity at 10 µM is -10.9%.

For `Cn1nccc1-c1cc(C2CCN(S(C)(=O)=O)CC2)ccn1`, the cytotoxicity at 10 µM is -28.2%.

On to `CCCn1ccnc1CN1CCCC1c1cccc(-n2ccnc2)n1` (configuration not stated), for which the cytotoxicity at 10 µM was -22.2%.

Turning to `CN(C)C(=O)CN1CCCC1c1cccc(Cc2ccccc2F)n1` (configuration not stated), the cytotoxicity at 10 µM was -6.94%.

Turning to `CCn1ccc(C(=O)N2CCOC(c3nc(-c4cccs4)no3)C2)n1` (configuration not stated), the cytotoxicity at 10 µM came out at 10.9%.

Take `CC(=O)N1CCC(c2ccnc(Nc3cncnc3)n2)C1` (configuration not stated): the cytotoxicity at 10 µM is 0.951%.

For the molecule `O=C1OCCN1CCSc1nnnn1CC(F)(F)F`, the cytotoxicity at 10 µM is -41.5%.

Regarding `COc1ccnc(N2CCC(OCCN3CCCCC3)C2)n1` (configuration not stated), the cytotoxicity at 10 µM was -44.9%.

With `O=C(Cc1ccc(-n2cnnn2)cc1)Nc1cnn(CC(F)F)c1`, the cytotoxicity at 10 µM was 1.97%.

For the molecule `CC(=O)Nc1nc(CNc2ccccc2CCC(F)(F)F)cs1`, the cytotoxicity at 10 µM is 27.9%.

Turning to `Cc1nc(CN2CCOC3(CCCC3)C2)no1`, the cytotoxicity at 10 µM is -6.65%.

In the case of `O=S(=O)(NCCCn1ccc2ccccc21)N1CCCCC1`, the cytotoxicity at 10 µM amounted to 12.8%.

As to `Cc1ccc(C(=O)NC(C)Cn2cccn2)c(=O)[nH]1` (configuration not stated), the cytotoxicity at 10 µM was -2.16%.

In the case of `CC(C)S(=O)(=O)C(C)C(=O)NCc1ccccc1OCc1ccccc1` (configuration not stated), the cytotoxicity at 10 µM worked out at 18.8%.

For `NC(=O)c1cc(C2CC2)nc2ccc(F)cc12`, the cytotoxicity at 10 µM turned out to be 3.87%.

With `Cc1cc(N2CCSCC2)ccc1NC(=O)N(CCO)C1CC1`, the cytotoxicity at 10 µM was -10.1%.

In the case of `CN(C)C(=O)CNC(=O)c1cc2ccccc2nc1N1CCCC1`, the cytotoxicity at 10 µM was -6.18%.

`Cn1nc2c(cc1=O)CN(c1ncnc3sccc13)CC2`: the cytotoxicity at 10 µM was found to be 7.97%.

For the molecule `O=C(c1cn(-c2ccccc2Cl)nn1)N1CCN(CCO)CC1`, the cytotoxicity at 10 µM was -2.88%.

For the molecule `Cc1ccc(C(CNCc2cccnc2)N2CCOCC2)s1` (configuration not stated), the cytotoxicity at 10 µM stood at 4.03%.

Regarding `COCC(=O)NC1CCN(c2cccc(OC(F)(F)F)c2)C1=O` (configuration not stated), the cytotoxicity at 10 µM is -3.17%.

Regarding `O=C(O)c1ccc(OC2CCOCC2)cc1`, the cytotoxicity at 10 µM was -6.11%.

For the molecule `CN(C(=O)c1ccc[nH]1)C1CCC(NC(=O)OC(C)(C)C)CC1` (configuration not stated), the cytotoxicity at 10 µM is -11.9%.

As for `Cc1nc(N2CCCC2)ccc1NCc1ccccn1`, the cytotoxicity at 10 µM was found to be 5.13%.

Consider `CSCCC(NC(=O)C1CC1)C(=O)N(C)Cc1ccsc1` (configuration not stated), for which the cytotoxicity at 10 µM is -3.96%.

`CC(NC(=O)C1(NC(=O)c2ccc3[nH]ncc3c2)CCCC1)C1CC1` (configuration not stated): the cytotoxicity at 10 µM was -2.03%.

On to `N#Cc1cccc(S(=O)(=O)NC(=O)CCOCC(F)(F)F)c1`, for which the cytotoxicity at 10 µM amounted to 12.4%.

For `O=C(NCc1ccco1)Nc1cccc(S(=O)(=O)C(F)F)c1`, the cytotoxicity at 10 µM was -54.8%.

`CN(C)C(=O)CNS(=O)(=O)c1cc(Br)ccc1F`: the cytotoxicity at 10 µM is -47.1%.

Regarding `O=C1NC2(Nc3ncccc31)C(=O)Nc1c2ccc(Cl)c1F` (configuration not stated), the cytotoxicity at 10 µM was determined as 9.06%.

As to `Cc1csc(N2CCC(NCC3(O)CCc4ccccc43)CC2)n1` (configuration not stated), the cytotoxicity at 10 µM amounted to 0.455%.

`CCS(=O)(=O)c1ccc(N2CCC(NC(=O)CCC(C)C)CC2)cc1`: the cytotoxicity at 10 µM amounted to 15.7%.

In the case of `CCNC(=O)N1CCCCC1CCO` (configuration not stated), the cytotoxicity at 10 µM was -4.27%.

Regarding `c1cnc(N2CCCC3(CCN(Cc4ccncc4)C3)C2)nc1` (configuration not stated), the cytotoxicity at 10 µM is 0.436%.

Take `CCOCC1CN(C(=O)C2=CCCC2)Cc2cnn(CC)c21` (configuration not stated): the cytotoxicity at 10 µM came to 0.565%.

Regarding `CN1CC(=O)c2sc(NCCc3ccccc3)nc2C1`, the cytotoxicity at 10 µM is -11%.

Regarding `CNCC[C@H]1CC(C)(C)Oc2ccc(OCC3CC3)cc21`, the cytotoxicity at 10 µM was -9.44%.

With `CN1CCCN(c2nccc(-c3c[nH]nc3-c3ccncc3)n2)CC1`, the cytotoxicity at 10 µM is -11%.

Take `COCCC1(CO)CCCN(C(=O)c2ccc(C(C)C)[nH]c2=O)C1` (configuration not stated): the cytotoxicity at 10 µM was -55.1%.

Consider `CC(C)n1ccnc1CN1C(=O)OC[C@@H]1c1ccccc1`, for which the cytotoxicity at 10 µM was -8.48%.

Consider `Cc1nc(CCN2CCC(Oc3ccccc3F)CC2)cs1`, for which the cytotoxicity at 10 µM is 6.9%.

Take `Cc1nccn1CC1CCCN(C(=O)Cc2ccsc2)C1` (configuration not stated): the cytotoxicity at 10 µM was determined as 16.2%.

As to `COc1ccc(NC(=O)N2CCOCC(CN(C)C)C2)c(C)c1` (configuration not stated), the cytotoxicity at 10 µM was found to be 0.124%.

As to `COCCN(Cc1nccs1)C(=O)c1cc(-c2ccc(C)o2)n[nH]1`, the cytotoxicity at 10 µM came to 6.23%.

As to `CCCNS(=O)(=O)Cc1ccc(Br)cc1`, the cytotoxicity at 10 µM is -4.81%.

Regarding `Cc1cc(C2CCC2)nc(N2CCC3(CCCNC3=O)C2)n1` (configuration not stated), the cytotoxicity at 10 µM was -3.83%.

Turning to `NCC1Cc2cc(-c3cncc(C(=O)N4CCOCC4)n3)cc(Cl)c2O1` (configuration not stated), the cytotoxicity at 10 µM is -42.8%.

As to `O=C(CCc1ccccc1)C1CCCN(C(=O)c2cncc(Cl)c2)C1` (configuration not stated), the cytotoxicity at 10 µM worked out at 1.72%.

With `CC(C)c1nnc2sc(CC3CCS(=O)(=O)C3)nn12` (configuration not stated), the cytotoxicity at 10 µM is -6.48%.

As to `O=C(O)CCc1nc2nccc(-c3ccc(F)cc3)n2n1`, the cytotoxicity at 10 µM was -9.24%.

On to `Fc1cccc(CN2CCC(c3n[nH]c4ncccc34)CC2)c1F`, for which the cytotoxicity at 10 µM is -2.86%.

`Cc1nn(C)c(C)c1CC(=O)N1CCc2nnc(N(C)C)cc2C1`: the cytotoxicity at 10 µM is -7.63%.

`Cc1cc(C)c(C)c(OCCCNC(=O)NC(C)c2nncn2C)c1` (configuration not stated): the cytotoxicity at 10 µM was -12.3%.

Turning to `O=c1[nH]c(CN(Cc2ccco2)C2CCCC2)nc2ccccc12`, the cytotoxicity at 10 µM amounted to 11.6%.

Take `Cc1nc(C2CCCN2CC(=O)NCCc2ccsc2)no1` (configuration not stated): the cytotoxicity at 10 µM is -9.34%.

For `COc1c(CNCc2cccc(Cn3ccnc3)c2)c(C)nn1C`, the cytotoxicity at 10 µM turned out to be 5.61%.

Regarding `CC(Nc1cccc(CN2CCOC2=O)c1)C(=O)Nc1ccccc1F` (configuration not stated), the cytotoxicity at 10 µM is -5.25%.

For the molecule `Cc1cnc(CN(C)C2CCN(CC(=O)N(C)c3nccs3)C2)o1` (configuration not stated), the cytotoxicity at 10 µM is -4.1%.

Consider `CC(NC(=O)N1CCC(n2cncn2)CC1)c1ccc(F)cc1F` (configuration not stated), for which the cytotoxicity at 10 µM was -9.88%.

With `CCc1nc2n(n1)CC(NCC(=O)Nc1nccs1)CC2` (configuration not stated), the cytotoxicity at 10 µM is -7.13%.

For the molecule `COc1cccc(Nc2nc(N3CCCC3)nc3c2CNCC3)c1`, the cytotoxicity at 10 µM is -6.41%.

In the case of `OC1CCN(Cc2ccnc(-c3cccnc3)n2)CC1`, the cytotoxicity at 10 µM was -20.7%.

On to `CN1CC(=O)N(c2cccc(F)c2)CC12CCN(Cc1nccs1)C2` (configuration not stated), for which the cytotoxicity at 10 µM came out at 2.08%.

For the molecule `COC[C@@H]1CCC[C@]12CN(CCc1ccccc1)CCO2`, the cytotoxicity at 10 µM was found to be 0.312%.

Take `Fc1cccc(CN2CCC3(CCCN3c3ncccn3)CC2)c1`: the cytotoxicity at 10 µM worked out at 3.62%.

As for `COc1ccc(CN2CCC3(CC(=O)N(c4cncnc4)C3)C2)cc1` (configuration not stated), the cytotoxicity at 10 µM worked out at 4.53%.

`Cc1ccc(CN2CCOC3(COCCN(CCN(C)C)C3)C2)o1` (configuration not stated): the cytotoxicity at 10 µM was -1.65%.

Regarding `CCc1ccc(CN2CC[C@@H]3CN(S(C)(=O)=O)CCO[C@@H]3C2)o1`, the cytotoxicity at 10 µM is -0.461%.

Regarding `CC(C)NC(=O)N1CCN(Cc2ccccn2)CC2(CC(=O)N(C)C2)C1` (configuration not stated), the cytotoxicity at 10 µM is 2.79%.

As for `Cc1cnc(N2CCN3C[C@H](OCc4ccccn4)C[C@H]3C2)nc1`, the cytotoxicity at 10 µM was -1.68%.

As to `CCOCC(=O)N1Cc2nnn(C)c2C(COCc2ccccn2)C1` (configuration not stated), the cytotoxicity at 10 µM was -3.23%.

Turning to `Cc1ccc2c(n1)N(CCN(C)C)CCN(Cc1c(C)noc1C)C2`, the cytotoxicity at 10 µM amounted to 5.74%.

Regarding `O=C(N1CCCC1)N1Cc2nccn2CC(CN2CCCC2)C1` (configuration not stated), the cytotoxicity at 10 µM turned out to be 1.52%.

For the molecule `CNC(=O)CN1CCO[C@H]2CN(CC3CC3)C[C@H]21`, the cytotoxicity at 10 µM amounted to 6.25%.

`CCCn1nccc1NC(=O)CN1CCCC1Cn1cc(C)cn1` (configuration not stated): the cytotoxicity at 10 µM was -8.09%.

`N#Cc1ccccc1CN1C[C@H]2CC[C@@H](C1)N(CC1CCC1)C2=O`: the cytotoxicity at 10 µM was 0.258%.

For `Cc1ccc(CN2C[C@@H]3C[C@H](C(=O)NCc4cccnc4)[C@H](C2)O3)cc1`, the cytotoxicity at 10 µM amounted to 2.5%.
